ChEMBL document CHEMBL1123302, “Antagonists of substance P. Further modifications of substance P antagonists obtained by replacing either positions 7, 9 or 7, 8 and 11 of SP with D-amino acid residues” (J Med Chem, 1986)

Assays:
[1] = biological target: Substance-P receptor (Rattus norvegicus) (UniProt P14600); test: Antagonistic activity against Substance P(6-11) receptor in rat spinal cord at concentration of 50 uM.
[2] = biological target: Metabotropic glutamate receptor 3 (Rattus norvegicus) (UniProt P31422); test: Antagonistic activity against Glutamate receptor in rat spinal cord at concentration of 10 uM.; assay type: functional, tissue-based
Summary of the method: (§1)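 Neonatal rat spinal cord, hemisected sagittally, superfused at 1 mL/min with oxygenated Krebs-Henseleit medium containing 0.5% urethane at room temperature. Agonists were given in 2-mL doses in the superfusate. Antagonist was superfused continuously for at least 15 min before agonist retesting. Read-out was ventral root depolarization (DC potential, ventral root vs cord body), measured as amplitude and area of response.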

[3] = biological target: Metabotropic glutamate receptor 3 (Rattus norvegicus) (UniProt P31422); test: Antagonistic activity against Glutamate receptor in rat spinal cord at concentration of 25 uM.; assay type: functional, tissue-based
Summary of the method: as §1

[4] = test system: muscarinic acetylcholine receptor (Rattus norvegicus); test: Antagonistic activity against Carbachol receptor in rat spinal cord at concentration of 10 uM.
[5] = biological target: Substance-P receptor (Rattus norvegicus) (UniProt P14600); test: Antagonistic activity against Substance P(6-11) receptor in rat spinal cord at concentration of 10 uM.
[6] = test system: muscarinic acetylcholine receptor (Rattus norvegicus); test: Antagonistic activity against Carbachol receptor in rat spinal cord at concentration of 50 uM.
[7] = biological target: Substance-P receptor (Rattus norvegicus) (UniProt P14600); test: Antagonistic activity against Substance P receptor in rat spinal cord at concentration of 25 uM.
[8] = biological target: Substance-P receptor (Cavia porcellus) (UniProt P30547); test: In vitro inhibition of substance P induced contractions of the guinea pig ileum at 10 uM.; assay type: tissue-based
Summary of the method: (§2)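 Agonist (SP or SP(6-11)-hexapeptide) dose-response curves on a 3-min cycle with 1-min contact, then washout. Dose ratio = agonist EC50 with antagonist / EC50 alone. At least two preparations per compound; ratios below 2 taken as insignificant.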

[9] = biological target: Substance-P receptor (Rattus norvegicus) (UniProt P14600); test: Antagonistic activity against Substance P receptor in rat spinal cord at concentration of 10 uM.
[10] = biological target: Substance-P receptor (Rattus norvegicus) (UniProt P14600); test: Antagonistic activity against Substance P(6-11) receptor in rat spinal cord at concentration of 25 uM.
Substance-P receptor = Substance-P receptor (Rattus norvegicus, UniProt P14600); test: Histamine releasing activity of Substance P from isolated rat peritoneal mast cells; assay type: functional
Summary of the method: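 Histamine release from isolated rat peritoneal mast cells, method of Fretwell et al. Dose-response curves were built over a range of concentrations, and EC50 values were calculated from the curves.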

[11] = biological target: Substance-P receptor (Cavia porcellus) (UniProt P30547); test: In vitro inhibition of substance P (6-11) hexapeptide induced contractions of the guinea pig ileum at 10 uM.; assay type: tissue-based
Summary of the method: as §2

[12] = Antagonistic activity against Glutamate receptor in rat spinal cord at concentration of 50 uM.
[13] = biological target: Metabotropic glutamate receptor 3 (Rattus norvegicus) (UniProt P31422); test: Antagonistic activity against Glutamate receptor in rat spinal cord at concentration of 5 uM.; assay type: functional, tissue-based
Summary of the method: as §1

[14] = biological target: Substance-P receptor (Cavia porcellus) (UniProt P30547); test: In vitro inhibition of substance P (6-11) hexapeptide induced contractions of the guinea pig ileum at 5 uM.; assay type: tissue-based
Summary of the method: as §2

[15] = test system: muscarinic acetylcholine receptor (Rattus norvegicus); test: Antagonistic activity against Carbachol receptor in rat spinal cord at concentration of 5 uM.
[16] = biological target: Substance-P receptor (Rattus norvegicus) (UniProt P14600); test: Antagonistic activity against Substance P receptor in rat spinal cord at concentration of 5 uM.
[17] = biological target: Substance-P receptor (Rattus norvegicus) (UniProt P14600); test: Antagonistic activity against Substance P(6-11) receptor in rat spinal cord at concentration of 5 uM.
[18] = biological target: Substance-P receptor (Rattus norvegicus) (UniProt P14600); test: Antagonistic activity against Substance P receptor in rat spinal cord at concentration of 50 uM.
[19] = biological target: Substance-P receptor (Cavia porcellus) (UniProt P30547); test: In vitro inhibition of substance P induced contractions of the guinea pig ileum at 5 uM.; assay type: tissue-based
Summary of the method: as §2

[20] = biological target: Substance-P receptor (Rattus norvegicus) (UniProt P14600); test: Antagonistic activity against Substance P receptor in rat spinal cord at concentration of 20 uM.
[21] = biological target: Metabotropic glutamate receptor 3 (Rattus norvegicus) (UniProt P31422); test: Antagonistic activity against Glutamate receptor in rat spinal cord at concentration of 20 uM.; assay type: functional, tissue-based
Summary of the method: as §1

[22] = biological target: Substance-P receptor (Cavia porcellus) (UniProt P30547); test: Antagonistic activity against Substance P receptor in guinea pig ileum at concentration of 1 uM.; assay type: functional, tissue-based
Summary of the method: (§3)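 Distal ileum from Dunkin-Hartley guinea pigs (300-350 g, both sexes), held in a 5-mL bath of Krebs solution at 37 °C gassed with 95% O2/5% CO2. Agonist dose-response curves ran on a 3-min cycle with 1-min contact, then washout. Dose ratio = agonist EC50 with antagonist / EC50 alone. At least two preparations per compound; ratios below two were taken as insignificant.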

[23] = biological target: Substance-P receptor (Rattus norvegicus) (UniProt P14600); test: Antagonistic activity against Substance P(6-11) receptor in rat spinal cord at concentration of 20 uM.
[24] = biological target: Substance-P receptor (Cavia porcellus) (UniProt P30547); test: Antagonistic activity against Substance P(6-11) receptor in guinea pig ileum at concentration of 1 uM.; assay type: functional, tissue-based
Summary of the method: as §3

[25] = biological target: Metabotropic glutamate receptor 3 (Rattus norvegicus) (UniProt P31422); test: Antagonistic activity against Glutamate receptor in rat spinal cord at concentration of 50 uM.; assay type: functional, tissue-based
Summary of the method: as §1

Chain of Substance-P receptor (Rattus norvegicus) (P14600 whole entry, looked up): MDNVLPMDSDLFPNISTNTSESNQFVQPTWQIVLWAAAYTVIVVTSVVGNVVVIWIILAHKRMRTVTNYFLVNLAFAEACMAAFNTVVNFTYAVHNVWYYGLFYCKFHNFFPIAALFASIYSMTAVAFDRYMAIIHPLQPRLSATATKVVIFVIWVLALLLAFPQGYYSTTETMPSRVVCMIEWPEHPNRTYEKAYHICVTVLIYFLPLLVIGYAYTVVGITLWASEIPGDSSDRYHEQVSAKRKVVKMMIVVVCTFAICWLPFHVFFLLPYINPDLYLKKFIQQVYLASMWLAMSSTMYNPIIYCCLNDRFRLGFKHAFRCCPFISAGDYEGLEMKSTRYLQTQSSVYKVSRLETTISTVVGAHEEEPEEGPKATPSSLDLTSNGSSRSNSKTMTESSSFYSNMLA
Chain of Metabotropic glutamate receptor 3 (Rattus norvegicus) (P31422 23-879 limits assumed): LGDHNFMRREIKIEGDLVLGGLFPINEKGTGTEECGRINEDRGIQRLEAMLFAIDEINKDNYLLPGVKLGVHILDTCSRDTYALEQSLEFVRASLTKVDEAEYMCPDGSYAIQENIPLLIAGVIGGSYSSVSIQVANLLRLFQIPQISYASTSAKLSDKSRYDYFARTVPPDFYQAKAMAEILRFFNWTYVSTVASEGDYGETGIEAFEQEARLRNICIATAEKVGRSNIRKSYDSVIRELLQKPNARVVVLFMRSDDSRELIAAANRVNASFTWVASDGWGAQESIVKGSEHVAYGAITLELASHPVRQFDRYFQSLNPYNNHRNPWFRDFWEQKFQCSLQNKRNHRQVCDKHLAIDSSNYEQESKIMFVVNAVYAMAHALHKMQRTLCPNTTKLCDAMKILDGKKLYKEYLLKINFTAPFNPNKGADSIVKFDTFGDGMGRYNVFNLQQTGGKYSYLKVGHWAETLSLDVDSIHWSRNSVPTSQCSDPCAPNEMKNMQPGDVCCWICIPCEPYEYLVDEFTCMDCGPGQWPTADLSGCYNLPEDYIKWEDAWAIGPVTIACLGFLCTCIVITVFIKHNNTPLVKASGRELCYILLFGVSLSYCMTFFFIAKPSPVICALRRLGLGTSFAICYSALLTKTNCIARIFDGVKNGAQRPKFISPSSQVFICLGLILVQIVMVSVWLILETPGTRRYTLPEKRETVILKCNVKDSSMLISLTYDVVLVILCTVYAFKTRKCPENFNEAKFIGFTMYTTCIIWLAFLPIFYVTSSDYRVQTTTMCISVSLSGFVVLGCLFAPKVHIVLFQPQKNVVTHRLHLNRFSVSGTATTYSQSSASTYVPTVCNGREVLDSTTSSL
Chain of Substance-P receptor (Cavia porcellus) (P30547 whole entry): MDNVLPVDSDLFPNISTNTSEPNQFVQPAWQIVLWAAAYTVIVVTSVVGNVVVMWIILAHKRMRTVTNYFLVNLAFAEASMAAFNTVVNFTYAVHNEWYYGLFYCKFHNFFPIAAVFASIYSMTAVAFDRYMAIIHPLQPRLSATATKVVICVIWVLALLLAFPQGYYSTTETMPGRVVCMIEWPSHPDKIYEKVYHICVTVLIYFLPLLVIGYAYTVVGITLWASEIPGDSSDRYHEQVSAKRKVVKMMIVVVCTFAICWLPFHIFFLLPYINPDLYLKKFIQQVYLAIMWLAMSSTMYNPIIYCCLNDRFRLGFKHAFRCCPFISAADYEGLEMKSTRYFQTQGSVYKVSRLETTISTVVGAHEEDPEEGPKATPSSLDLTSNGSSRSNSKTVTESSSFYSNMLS
Chain of Substance-P receptor (P14600 whole entry): as the sequence (P14600 whole entry, looked up) above

| SMILES | Change in amplitude response [1] | Change in amplitude response [2] | Change in amplitude response [4] | Change in amplitude response [5] | Change in amplitude response [7] | Activity [8] | Change in amplitude response [9] | Change in amplitude response [10] | Activity [11] | Activity [14] | Change in amplitude response [18] | Activity [19] | further results |
| --- | --- | --- | --- | --- | --- | --- | --- | --- | --- | --- | --- | --- | --- |
| COC(=O)[C@@H](CCSC)NC(=O)[C@H](CC(C)C)NC(=O)CNC(=O)[C@@H](Cc1c[nH]c2ccccc12)NC(=O)[C@@H](Cc1c[nH]c2ccccc12)NC(=O)[C@H](CCC(N)=O)NC(=O)[C@H](CCC(N)=O)NC(=O)[C@@H]1CCCN1C(=O)[C@H](CCCCNC(=O)OCc1ccccc1)NC(=O)[C@@H]1CCCN1C(=O)[C@H](CCCN=C(N)N)NC(=O)OCc1ccccc1 | -75% | -3% | -6% | -33% | 18% | 10.5 dose ratio | 19% | -77% |  |  |  |  | Change in amplitude response [3]: -13%; Change in amplitude response [6]: -24% |
| COC(=O)[C@H](CCSC)NC(=O)[C@H](CC(C)C)NC(=O)[C@@H](Cc1c[nH]c2ccccc12)NC(=O)[C@H](Cc1ccccc1)NC(=O)[C@@H](Cc1ccccc1)NC(=O)[C@H](CCCN=C(N)N)NC(=O)[C@H](CC(N)=O)NC(=O)C1CCCN1C(=O)[C@H](CCCCNC(=O)OCc1ccccc1)NC(=O)C1CCCN1C(=O)[C@H](CCCN=C(N)N)NC(=O)OCc1ccccc1 (stereo in doubt) | -85% | -1% | -51% | -75% |  | 31.1 dose ratio | 3% |  | 11.1 dose ratio | 3.2 dose ratio | -37% | 14 dose ratio | IC50 (Substance-P receptor): 600 nM; Change in amplitude response [12]: 20%; Change in amplitude response [13]: -3%; Change in amplitude response [15]: -52%; Change in amplitude response [16]: -29%; Change in amplitude response [17]: -73% |
| COC(=O)[C@H](CCSC)NC(=O)[C@H](CC(C)C)NC(=O)[C@@H](Cc1c[nH]c2ccccc12)NC(=O)[C@H](Cc1ccccc1)NC(=O)[C@@H](Cc1ccccc1)NC(=O)[C@H](CCCN=C(N)N)NC(=O)[C@H](CC(N)=O)NC(=O)[C@@H]1CCCN1C(=O)[C@H](CCCCNC(=O)OCc1ccccc1)NC(=O)[C@@H]1CCCN1C(=O)[C@H](CCCN=C(N)N)NC(=O)OC(C)(C)C |  |  |  |  |  |  |  |  |  | 5.1 dose ratio |  | 2.8 dose ratio | Change in amplitude response [20]: 17%; Change in amplitude response [21]: -9%; Activity [22]: 3.1 dose ratio; Change in amplitude response [23]: -85%; Activity [24]: 3.1 dose ratio |
| COC(=O)[C@@H](CCSC)NC(=O)[C@H](CC(C)C)NC(=O)CN(C)C(=O)[C@H](Cc1ccccc1)NC(=O)[C@@H](Cc1ccccc1)NC(=O)[C@H](CCC(N)=O)NC(=O)[C@H](CCC(N)=O)NC(=O)C1CCCN1C(=O)OC(C)(C)C (stereo in doubt) | -57% |  |  |  | 7% | < 2 dose ratio |  | -29% | < 2 dose ratio | < 2 dose ratio | -12% | < 2 dose ratio | Change in amplitude response [25]: -4% |
